Assays:
A-431 = test: cells; format: functional, cell-based; conditions: Homo sapiens, A-431, 48 h
NCI-H1975 [1] = test: cells; format: functional, cell-based; conditions: Homo sapiens, NCI-H1975, 48 h
[2] = biological target: Epidermal growth factor receptor (Homo sapiens, UniProt P00533, T790M); format: protein assay
[3] = biological target: Epidermal growth factor receptor (Homo sapiens, UniProt P00533);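 also: inhibition of wild-type EGFR read out by HTRF, with a 5 min incubation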
NCI-H1975 [4] = test: Antitumor activity against human NCI-H1975 cells xenografted in nude mouse assessed as reduction in tumor growth at 30 mg/kg/day, ig relative to untreated control; format: functional; conditions: route intragastric
[5] = Ratio of drug level in lung to plasma in BALB/c mouse at 30 mg/kg, po after 6 hrs by LC/MS/MS method; format: ADME, organism-based; set-up: dose 30 mg/kg, route oral
Outline: (§1)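 BALB/c mice received a single oral dose of 30 mg/kg. Drug concentrations in lung, brain and plasma were measured at multiple time points over 6 h. Mean tissue levels are expressed as a lung/plasma/brain ratio, with plasma set to 1.0.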

[6] = Oral bioavailability in BALB/c mouse at 10 mg/kg after 24 hrs by LC/MS/MS method; format: ADME, organism-based; conditions: in vivo
[7] = biological target: Receptor tyrosine-protein kinase erbB-2 (Homo sapiens, UniProt P04626); test: Inhibition of wild type HER2 (unknown origin) incubated for 5 mins by HTRF assay
Cytochrome P450 1A2 = biological target: T1, Cytochrome P450 1A2 (Homo sapiens, UniProt P05177); test: Inhibition of CYP1A2 in human hepatic microsomes after 20 mins by LC/MS/MS method; format: ADME, Liver
T1 sequence (P05177 whole entry): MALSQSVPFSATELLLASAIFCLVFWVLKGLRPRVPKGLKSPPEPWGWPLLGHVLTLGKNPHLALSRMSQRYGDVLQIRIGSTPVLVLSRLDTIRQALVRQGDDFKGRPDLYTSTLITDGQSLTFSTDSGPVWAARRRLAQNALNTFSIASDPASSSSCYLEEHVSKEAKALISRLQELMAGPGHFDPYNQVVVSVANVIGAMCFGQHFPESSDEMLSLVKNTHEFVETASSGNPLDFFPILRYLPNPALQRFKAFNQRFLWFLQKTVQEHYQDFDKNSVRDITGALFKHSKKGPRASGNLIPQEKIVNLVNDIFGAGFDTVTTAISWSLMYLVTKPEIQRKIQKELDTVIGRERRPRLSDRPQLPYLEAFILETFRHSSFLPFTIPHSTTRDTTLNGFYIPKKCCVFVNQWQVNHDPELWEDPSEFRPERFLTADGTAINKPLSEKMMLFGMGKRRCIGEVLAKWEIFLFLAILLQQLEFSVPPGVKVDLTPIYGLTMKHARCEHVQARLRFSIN

hERG (KCNH2) [8] = biological target: T2, hERG (KCNH2) (Homo sapiens, UniProt Q12809); test: Inhibition of human ERG assessed as reduction in channel currents at 10 uM
[9] = Intrinsic clearance in dog liver microsomes assessed per mg protein at 1 uM in presence of NADPH after 0.5 to 30 mins by LC/MS/MS method; format: ADME, Canis lupus familiaris; conditions: read-out: CLH
[10] = Intrinsic clearance in human liver microsomes assessed per mg protein at 1 uM in presence of NADPH after 0.5 to 30 mins by LC/MS/MS method; format: ADME; conditions: read-out: CLH
[11] = Intrinsic clearance in rat liver microsomes assessed per mg protein at 1 uM in presence of NADPH after 0.5 to 30 mins by LC/MS/MS method; format: ADME; conditions: read-out: CLH
hERG (KCNH2) [12] = biological target: T2, hERG (KCNH2); test: Inhibition of human ERG assessed as reduction in channel currents at 1 uM
[13] = Apparent clearance in BALB/c mouse at 10 mg/kg, po after 24 hrs by LC/MS/MS method; format: ADME, organism-based; set-up: dose 10 mg/kg, route oral; conditions: BALB/c, in vivo, read-out: CL(app)
Mus musculus = test: Apparent volume of distribution in BALB/c mouse at 10 mg/kg, po after 24 hrs by LC/MS/MS method; format: ADME, organism-based; set-up: dose 10 mg/kg, route oral; conditions: in vivo
Cytochrome P450 3A4 = Cytochrome P450 3A4 (Homo sapiens, UniProt P08684); test: Inhibition of CYP3A4 in human hepatic microsomes after 20 mins by LC/MS/MS method; format: ADME, Liver
[14] = Intrinsic clearance in mouse liver microsomes assessed per mg protein at 1 uM in presence of NADPH after 0.5 to 30 mins by LC/MS/MS method; format: ADME; conditions: read-out: CLH
Cytochrome P450 2C19 = Cytochrome P450 2C19 (Homo sapiens, UniProt P33261); test: Inhibition of CYP2C19 in human hepatic microsomes after 20 mins by LC/MS/MS method; format: ADME, Liver
[15] = Ratio of drug level in brain to plasma in BALB/c mouse at 30 mg/kg, po after 6 hrs by LC/MS/MS method; format: ADME, organism-based; set-up: dose 30 mg/kg, route oral; conditions: read-out: BPR
Outline: as §1

[16] = Intrinsic clearance in monkey liver microsomes assessed per mg protein at 1 uM in presence of NADPH after 0.5 to 30 mins by LC/MS/MS method; format: ADME, Macaca mulatta; conditions: rhesus monkey, read-out: CLH
Cytochrome P450 2D6 = Cytochrome P450 2D6 (Homo sapiens, UniProt P10635); test: Inhibition of CYP2D6 in human hepatic microsomes after 20 mins by LC/MS/MS method; format: ADME, Liver
Cytochrome P450 2C9 = Cytochrome P450 2C9 (Homo sapiens, UniProt P11712); test: Inhibition of CYP2C9 in human hepatic microsomes after 20 mins by LC/MS/MS method; format: ADME, Liver
[17] = Cmax in BALB/c mouse at 10 mg/kg, po after 24 hrs by LC/MS/MS method; format: ADME, organism-based; set-up: dose 10 mg/kg, route oral; conditions: in vivo
[18] = AUC (0 to infinity) in BALB/c mouse at 10 mg/kg, po after 24 hrs by LC/MS/MS method; format: ADME, organism-based, Plasma; set-up: dose 10 mg/kg, route oral, time infinity; conditions: BALB/c, plasma
SW-620 = test: Growth inhibition of human SW620 cells at 5 uM; format: functional; conditions: read-out: GI

Chain of Receptor tyrosine-protein kinase erbB-2 (P04626 whole entry): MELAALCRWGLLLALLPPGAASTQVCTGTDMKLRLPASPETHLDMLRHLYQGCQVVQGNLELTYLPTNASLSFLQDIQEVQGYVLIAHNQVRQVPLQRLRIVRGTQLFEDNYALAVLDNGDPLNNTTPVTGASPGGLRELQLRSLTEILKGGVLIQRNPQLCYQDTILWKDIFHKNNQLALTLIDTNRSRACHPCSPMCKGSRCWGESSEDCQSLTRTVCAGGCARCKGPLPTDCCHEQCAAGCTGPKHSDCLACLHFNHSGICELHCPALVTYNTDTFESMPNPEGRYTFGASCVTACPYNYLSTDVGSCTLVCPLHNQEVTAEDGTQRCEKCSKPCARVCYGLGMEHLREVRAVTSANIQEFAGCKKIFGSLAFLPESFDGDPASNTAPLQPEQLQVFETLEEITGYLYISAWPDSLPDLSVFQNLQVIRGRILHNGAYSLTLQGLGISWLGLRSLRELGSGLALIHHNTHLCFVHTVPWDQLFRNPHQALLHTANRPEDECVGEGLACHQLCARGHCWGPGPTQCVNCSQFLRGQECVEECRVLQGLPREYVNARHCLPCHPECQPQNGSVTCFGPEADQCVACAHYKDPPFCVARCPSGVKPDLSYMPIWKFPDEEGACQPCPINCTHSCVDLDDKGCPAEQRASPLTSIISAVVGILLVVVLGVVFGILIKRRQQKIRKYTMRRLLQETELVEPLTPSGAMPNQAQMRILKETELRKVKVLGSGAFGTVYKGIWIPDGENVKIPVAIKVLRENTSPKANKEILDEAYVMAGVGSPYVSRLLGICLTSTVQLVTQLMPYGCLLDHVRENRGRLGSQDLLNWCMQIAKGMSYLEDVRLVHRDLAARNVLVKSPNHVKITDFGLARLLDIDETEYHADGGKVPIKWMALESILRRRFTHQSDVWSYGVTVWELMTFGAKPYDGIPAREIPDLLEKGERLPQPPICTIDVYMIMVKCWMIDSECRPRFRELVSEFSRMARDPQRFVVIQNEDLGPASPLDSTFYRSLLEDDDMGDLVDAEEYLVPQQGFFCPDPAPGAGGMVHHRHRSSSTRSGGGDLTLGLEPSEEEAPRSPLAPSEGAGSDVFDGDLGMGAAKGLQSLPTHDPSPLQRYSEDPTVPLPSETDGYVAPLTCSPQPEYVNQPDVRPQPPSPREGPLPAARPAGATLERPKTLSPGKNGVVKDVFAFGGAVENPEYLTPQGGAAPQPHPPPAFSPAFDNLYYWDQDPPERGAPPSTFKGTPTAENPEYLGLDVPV
Chain of Epidermal growth factor receptor (Homo sapiens, UniProt P00533) (P00533 whole entry): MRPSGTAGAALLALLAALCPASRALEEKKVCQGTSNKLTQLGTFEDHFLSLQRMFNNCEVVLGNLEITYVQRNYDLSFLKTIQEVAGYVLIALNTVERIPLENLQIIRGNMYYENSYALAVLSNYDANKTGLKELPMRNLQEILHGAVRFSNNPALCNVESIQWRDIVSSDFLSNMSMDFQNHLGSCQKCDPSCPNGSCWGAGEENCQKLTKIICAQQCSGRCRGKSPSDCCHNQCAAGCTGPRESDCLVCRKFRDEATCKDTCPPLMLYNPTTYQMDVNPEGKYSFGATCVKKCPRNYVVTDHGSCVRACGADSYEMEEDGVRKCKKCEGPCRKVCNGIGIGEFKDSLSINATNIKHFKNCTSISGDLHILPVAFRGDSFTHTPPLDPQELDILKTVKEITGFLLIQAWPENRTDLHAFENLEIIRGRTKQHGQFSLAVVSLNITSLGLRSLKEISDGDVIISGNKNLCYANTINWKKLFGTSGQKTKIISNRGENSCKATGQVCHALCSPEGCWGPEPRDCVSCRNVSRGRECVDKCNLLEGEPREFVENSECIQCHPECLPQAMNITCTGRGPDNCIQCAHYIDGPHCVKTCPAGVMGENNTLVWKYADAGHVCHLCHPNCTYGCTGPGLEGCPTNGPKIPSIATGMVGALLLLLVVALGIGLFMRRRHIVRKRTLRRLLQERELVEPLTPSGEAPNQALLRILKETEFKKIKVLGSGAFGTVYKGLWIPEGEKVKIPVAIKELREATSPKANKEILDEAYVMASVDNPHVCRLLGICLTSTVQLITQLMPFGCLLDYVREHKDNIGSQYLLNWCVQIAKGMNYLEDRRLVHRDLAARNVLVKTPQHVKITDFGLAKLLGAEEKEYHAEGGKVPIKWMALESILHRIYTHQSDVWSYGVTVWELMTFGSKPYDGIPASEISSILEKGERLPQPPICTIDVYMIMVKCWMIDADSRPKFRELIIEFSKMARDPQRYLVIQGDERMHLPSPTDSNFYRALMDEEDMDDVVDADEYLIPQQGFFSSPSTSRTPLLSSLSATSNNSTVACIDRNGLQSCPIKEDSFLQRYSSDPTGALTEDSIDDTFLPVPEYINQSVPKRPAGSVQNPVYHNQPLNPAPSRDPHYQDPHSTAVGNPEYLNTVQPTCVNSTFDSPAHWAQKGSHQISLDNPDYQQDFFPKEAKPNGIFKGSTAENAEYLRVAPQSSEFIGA
Chain of Epidermal growth factor receptor (Homo sapiens, UniProt P00533, T790M) (P00533 25-1210 T790M limits assumed): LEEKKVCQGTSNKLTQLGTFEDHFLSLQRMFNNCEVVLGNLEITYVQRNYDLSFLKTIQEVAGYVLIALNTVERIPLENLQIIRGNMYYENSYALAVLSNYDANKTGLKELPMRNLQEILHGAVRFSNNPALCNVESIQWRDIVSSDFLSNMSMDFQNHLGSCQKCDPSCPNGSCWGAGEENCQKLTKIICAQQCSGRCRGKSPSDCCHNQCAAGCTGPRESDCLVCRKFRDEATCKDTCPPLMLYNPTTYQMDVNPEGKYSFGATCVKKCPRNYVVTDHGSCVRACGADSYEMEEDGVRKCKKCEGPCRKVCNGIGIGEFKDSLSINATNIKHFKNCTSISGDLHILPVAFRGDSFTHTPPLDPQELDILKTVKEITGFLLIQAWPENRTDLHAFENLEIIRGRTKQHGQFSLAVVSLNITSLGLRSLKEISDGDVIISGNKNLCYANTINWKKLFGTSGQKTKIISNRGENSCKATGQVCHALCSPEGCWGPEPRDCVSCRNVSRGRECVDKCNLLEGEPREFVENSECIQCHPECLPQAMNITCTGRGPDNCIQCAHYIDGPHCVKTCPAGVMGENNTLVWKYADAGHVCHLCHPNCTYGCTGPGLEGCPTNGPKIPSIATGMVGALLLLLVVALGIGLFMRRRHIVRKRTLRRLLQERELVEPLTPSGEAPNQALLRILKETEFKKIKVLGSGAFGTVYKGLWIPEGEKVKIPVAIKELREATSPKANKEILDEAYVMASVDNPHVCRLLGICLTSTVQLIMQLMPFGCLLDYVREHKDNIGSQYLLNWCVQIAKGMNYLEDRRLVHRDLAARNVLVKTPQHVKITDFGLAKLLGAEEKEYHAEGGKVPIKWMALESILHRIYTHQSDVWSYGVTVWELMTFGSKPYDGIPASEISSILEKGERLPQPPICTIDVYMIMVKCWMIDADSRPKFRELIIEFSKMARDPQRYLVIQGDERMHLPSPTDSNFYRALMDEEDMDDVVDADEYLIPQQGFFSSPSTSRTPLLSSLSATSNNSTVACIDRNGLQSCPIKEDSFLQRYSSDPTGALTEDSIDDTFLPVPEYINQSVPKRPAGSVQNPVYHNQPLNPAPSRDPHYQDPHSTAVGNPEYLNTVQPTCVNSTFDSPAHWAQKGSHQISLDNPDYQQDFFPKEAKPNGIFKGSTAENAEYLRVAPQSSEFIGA
T2 sequence (Q12809 whole entry): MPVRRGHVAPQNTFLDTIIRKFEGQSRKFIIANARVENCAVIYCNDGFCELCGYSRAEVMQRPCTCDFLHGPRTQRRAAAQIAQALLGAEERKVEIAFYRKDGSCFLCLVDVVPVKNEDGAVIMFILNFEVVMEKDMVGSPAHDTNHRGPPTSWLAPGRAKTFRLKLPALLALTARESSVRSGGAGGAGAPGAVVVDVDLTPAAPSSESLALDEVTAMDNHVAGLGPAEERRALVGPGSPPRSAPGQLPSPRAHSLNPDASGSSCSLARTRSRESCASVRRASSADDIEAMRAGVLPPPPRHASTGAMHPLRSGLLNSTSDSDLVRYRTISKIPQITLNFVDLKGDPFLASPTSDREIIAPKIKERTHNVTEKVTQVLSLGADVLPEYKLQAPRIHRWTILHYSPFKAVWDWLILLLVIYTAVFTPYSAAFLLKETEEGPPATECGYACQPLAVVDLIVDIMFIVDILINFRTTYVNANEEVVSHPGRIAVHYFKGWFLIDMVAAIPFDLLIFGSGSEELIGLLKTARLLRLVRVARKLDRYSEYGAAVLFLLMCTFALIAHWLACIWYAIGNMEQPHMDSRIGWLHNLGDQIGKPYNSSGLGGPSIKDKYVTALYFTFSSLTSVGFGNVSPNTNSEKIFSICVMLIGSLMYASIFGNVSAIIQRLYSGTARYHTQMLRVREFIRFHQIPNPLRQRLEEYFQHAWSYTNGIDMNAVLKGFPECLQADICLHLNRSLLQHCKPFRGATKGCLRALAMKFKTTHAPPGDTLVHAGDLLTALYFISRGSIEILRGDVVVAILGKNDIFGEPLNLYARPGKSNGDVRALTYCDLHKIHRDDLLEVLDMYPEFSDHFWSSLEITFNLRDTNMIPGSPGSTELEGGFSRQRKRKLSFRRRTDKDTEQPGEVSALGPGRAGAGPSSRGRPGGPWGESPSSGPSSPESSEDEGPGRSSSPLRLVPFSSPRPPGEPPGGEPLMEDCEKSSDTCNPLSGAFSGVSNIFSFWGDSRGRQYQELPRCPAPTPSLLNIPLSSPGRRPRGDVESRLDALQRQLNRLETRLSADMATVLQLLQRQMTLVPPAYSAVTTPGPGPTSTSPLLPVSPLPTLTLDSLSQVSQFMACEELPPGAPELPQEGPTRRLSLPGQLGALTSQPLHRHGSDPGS

SMILES: COc1cc2ncnc(Nc3ccc(F)c(Cl)c3)c2cc1NC(=O)/C(F)=C\CN1CCOCC1
- IC50 (A-431): 830 nM
- IC50 (NCI-H1975 [1]): 1110 nM

SMILES: CCOc1cc2ncnc(Nc3ccc(Oc4ccc(C)nc4)c(Cl)c3)c2cc1NC(=O)/C(F)=C/CN1CCCCC1
- IC50 (A-431): 3490 nM
- IC50 [2]: 37.9 nM
- IC50 (NCI-H1975 [1]): 3600 nM
- IC50 [3]: 12.9 nM

SMILES: COc1cc2ncnc(Nc3ccc(OCc4cccc(F)c4)c(Cl)c3)c2cc1NC(=O)/C(F)=C\CN(C)C
- IC50 (A-431): 1690 nM
- IC50 (NCI-H1975 [1]): 2000 nM
- IC50 [3]: 1.3 nM

SMILES: CCOc1cc2ncnc(Nc3ccc(Oc4ccc(C)nc4)c(Cl)c3)c2cc1NC(=O)/C(F)=C\CN1CCCCC1
- IC50 (A-431): 24800 nM
- IC50 (NCI-H1975 [1]): 6420 nM
- IC50 [3]: 39.2 nM

SMILES: CCOc1cc2ncnc(Nc3ccc(OCC4CC4)c(Cl)c3)c2cc1NC(=O)/C(F)=C\CN(C)C
- IC50 (A-431): 1340 nM
- IC50 (NCI-H1975 [1]): 2980 nM
- IC50 [3]: 11.2 nM

SMILES: CCOc1cc2ncnc(Nc3ccc(OCc4ccccn4)c(Cl)c3)c2cc1NC(=O)/C(F)=C/CN(C)C
- T/C (NCI-H1975 [4]): 15.6%
- IC50 (A-431): 340 nM
- Kp at 6 h [5]: 11
- bioavailability [6]: 89.4%
- IC50 [7]: 1.38 nM
- IC50 (Cytochrome P450 1A2): > 10000 nM
- inhibition at 10 µM (hERG (KCNH2) [8]): 3.06%
- microsomal CLint at 1 µM [9]: 95 µL/min/mg
- microsomal CLint at 1 µM [10]: 27 µL/min/mg
- IC50 [2]: 3.77 nM
- microsomal CLint at 1 µM [11]: 33 µL/min/mg
- inhibition at 1 µM (hERG (KCNH2) [12]): 0%
- CL/F [13]: 20 mL/min/kg
- Vz (Mus musculus): 3.94 L/kg
- IC50 (Cytochrome P450 3A4): > 10000 nM
- microsomal CLint at 1 µM [14]: 47 µL/min/mg
- IC50 (Cytochrome P450 2C19): > 10000 nM
- Kp at 6 h [15]: 0.29
- IC50 [3]: 0.18 nM
- microsomal CLint at 1 µM [16]: 97 µL/min/mg
- IC50 (Cytochrome P450 2D6): > 10000 nM
- IC50 (Cytochrome P450 2C9): > 10000 nM
- Cmax [17]: 2660 nM
- AUC(0-inf) [18]: 16.6 µM·h

SMILES: CCOc1cc2ncnc(Nc3ccc(OCc4ccccn4)c(Cl)c3)c2cc1NC(=O)/C(F)=C\CN(C)C
- IC50 (NCI-H1975 [1]): 1130 nM

SMILES: CCOc1cc2ncnc(Nc3ccc(Oc4ccc(C)nc4)c(Cl)c3)c2cc1NC(=O)/C(F)=C\CN(C)C
- IC50 (A-431): 5900 nM
- IC50 (NCI-H1975 [1]): 2940 nM
- IC50 [3]: 9.5 nM

SMILES: O=C(Nc1cc2c(Nc3ccc(F)c(Cl)c3)ncnc2cc1O[C@H]1CCOC1)/C(F)=C/CN1CCOCC1
- IC50 (A-431): 11500 nM
- IC50 [7]: 1570 nM
- inhibition at 10 µM (hERG (KCNH2) [8]): 11.1%
- inhibition at 1 µM (hERG (KCNH2) [12]): 0.94%
- IC50 (NCI-H1975 [1]): 4370 nM

SMILES: COc1cc2ncnc(Nc3cccc(Br)c3)c2cc1NC(=O)/C(F)=C/CN(C)C
- IC50 (A-431): 2100 nM
- IC50 [2]: 8.3 nM
- IC50 (NCI-H1975 [1]): 3300 nM
- IC50 [3]: 2.6 nM

SMILES: CCOc1cc2ncnc(Nc3ccc(Oc4ccc(C)nc4)c(Cl)c3)c2cc1NC(=O)/C(F)=C/CN(C)C
- IC50 (A-431): 1670 nM
- IC50 [2]: 7.1 nM
- IC50 (NCI-H1975 [1]): 2490 nM
- IC50 [3]: 4.5 nM

SMILES: COc1cc2ncnc(Nc3cccc(Br)c3)c2cc1NC(=O)/C(F)=C\CN(C)C
- IC50 (A-431): 1200 nM
- IC50 (NCI-H1975 [1]): 4100 nM
- IC50 [3]: 5 nM

SMILES: COc1cc2ncnc(Nc3ccc(OCc4cccc(F)c4)c(Cl)c3)c2cc1NC(=O)/C(F)=C/CN(C)C
- IC50 (A-431): 4020 nM
- IC50 [2]: 2.1 nM
- IC50 (NCI-H1975 [1]): 2060 nM
- IC50 [3]: 1.56 nM

SMILES: C=CC(=O)Nc1cc2c(Nc3ccc(F)c(Cl)c3)ncnc2cc1OCCCN1CCOCC1 [CANERTINIB]
- microsomal CLint at 1 µM [9]: 26 µL/min/mg
- microsomal CLint at 1 µM [10]: 50 µL/min/mg
- microsomal CLint at 1 µM [11]: 105 µL/min/mg
- microsomal CLint at 1 µM [14]: 5 µL/min/mg
- microsomal CLint at 1 µM [16]: 221 µL/min/mg

SMILES: COc1cccc2c1C(=O)c1c(O)c3c(c(O)c1C2=O)C[C@@](O)(C(=O)CO)C[C@@H]3O[C@H]1C[C@H](N)[C@H](O)[C@H](C)O1 [DOXORUBICIN]
- inhibition of growth at 5 µM (SW-620): 79.8%

SMILES: O=C(Nc1cc2c(Nc3ccc(F)c(Cl)c3)ncnc2cc1O[C@H]1CCOC1)/C(F)=C\CN1CCOCC1
- IC50 (A-431): 10900 nM
- IC50 (NCI-H1975 [1]): 3010 nM

SMILES: CN(C)C/C=C(/F)C(=O)Nc1cc2c(Nc3ccc(F)c(Cl)c3)ncnc2cc1O[C@H]1CCOC1
- IC50 (A-431): 3060 nM
- IC50 [7]: 97.1 nM
- inhibition at 10 µM (hERG (KCNH2) [8]): 39.5%
- IC50 [2]: 25.8 nM
- inhibition at 1 µM (hERG (KCNH2) [12]): 6.37%
- IC50 (NCI-H1975 [1]): 1530 nM

SMILES: CCOc1cc2ncnc(Nc3ccc(OCC4CC4)c(Cl)c3)c2cc1NC(=O)/C(F)=C/CN(C)C
- IC50 (A-431): 750 nM
- IC50 [2]: 3.5 nM
- IC50 (NCI-H1975 [1]): 1190 nM
- IC50 [3]: 3.6 nM

SMILES: O=C(Nc1cc2c(Nc3ccc(F)c(Cl)c3)ncnc2cc1O[C@H]1CCOC1)/C(F)=C\CN1CCCCC1
- IC50 (A-431): 1800 nM
- IC50 (NCI-H1975 [1]): 710 nM
- IC50 [3]: 2.55 nM

SMILES: COc1cc2ncnc(Nc3ccc(F)c(Cl)c3)c2cc1NC(=O)/C(F)=C/CN1CCOCC1
- IC50 (A-431): 2630 nM
- IC50 [7]: 1540 nM
- IC50 [2]: 59.8 nM
- IC50 (NCI-H1975 [1]): 2020 nM

SMILES: O=C(Nc1cc2c(Nc3ccc(F)c(Cl)c3)ncnc2cc1O[C@H]1CCOC1)/C(F)=C/CN1CCCCC1
- IC50 (A-431): 1560 nM
- IC50 [2]: 16.4 nM
- IC50 (NCI-H1975 [1]): 290 nM
- IC50 [3]: 2.6 nM
